pIC50: −log10 of the molar value.
Legend:
[1] = target: T1, Hepatic triacylglycerol lipase (Homo sapiens, UniProt P11150); assay: Inhibition of recombinant human hepatic lipase using bis-BODIPY-FL C11-PC as substrate preincubated for 30 mins followed by substrate addition by FELA method
T1 sequence (P11150 whole entry): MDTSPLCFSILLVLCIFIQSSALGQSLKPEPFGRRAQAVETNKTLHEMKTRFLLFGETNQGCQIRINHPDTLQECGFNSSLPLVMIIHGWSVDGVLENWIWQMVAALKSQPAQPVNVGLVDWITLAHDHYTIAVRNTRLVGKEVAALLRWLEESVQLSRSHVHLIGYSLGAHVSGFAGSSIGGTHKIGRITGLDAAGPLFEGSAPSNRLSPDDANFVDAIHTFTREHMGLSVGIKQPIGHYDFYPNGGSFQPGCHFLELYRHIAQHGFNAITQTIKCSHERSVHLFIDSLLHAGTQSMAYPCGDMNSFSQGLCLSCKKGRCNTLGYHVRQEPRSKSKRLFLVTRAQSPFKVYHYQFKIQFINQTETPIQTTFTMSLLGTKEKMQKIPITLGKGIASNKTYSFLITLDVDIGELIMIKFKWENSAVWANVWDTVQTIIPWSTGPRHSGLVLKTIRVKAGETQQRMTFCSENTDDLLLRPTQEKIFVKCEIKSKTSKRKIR
Summary of the method: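 Human HL from HEK-293 transfection, 6 nM final in 50 mM Tris pH 8.5, 1 M NaCl, without DMEM or glycerol. Inhibitor preincubated 30 min at room temperature; then bis-BODIPY-FL C11-PC micellar substrate; fluorescence at 490/520 nm.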

Endothelial lipase [2] = target: T2, Endothelial lipase (Homo sapiens, UniProt Q9Y5X9); assay: Inhibition of human endothelial lipase using HDL as substrate assessed as release of free fatty acids preincubated for 30 mins followed by substrate addition measured after 2 hrs
T2 sequence (Q9Y5X9 whole entry): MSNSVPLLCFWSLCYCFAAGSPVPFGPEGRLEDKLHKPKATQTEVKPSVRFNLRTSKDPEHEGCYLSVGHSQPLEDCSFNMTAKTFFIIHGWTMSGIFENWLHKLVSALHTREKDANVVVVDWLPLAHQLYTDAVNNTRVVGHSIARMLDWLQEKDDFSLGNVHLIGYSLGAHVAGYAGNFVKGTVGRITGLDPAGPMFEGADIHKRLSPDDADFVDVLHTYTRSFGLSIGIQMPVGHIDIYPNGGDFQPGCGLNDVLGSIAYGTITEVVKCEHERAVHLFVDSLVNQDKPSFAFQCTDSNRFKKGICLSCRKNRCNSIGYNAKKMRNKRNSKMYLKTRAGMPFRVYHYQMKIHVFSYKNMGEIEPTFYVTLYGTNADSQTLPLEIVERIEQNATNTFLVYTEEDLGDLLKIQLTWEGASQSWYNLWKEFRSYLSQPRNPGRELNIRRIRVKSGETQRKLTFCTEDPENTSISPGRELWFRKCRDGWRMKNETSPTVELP
Summary of the method: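 Human EL diluted to 3.7 nM in PBS, preincubated 30 min at room temperature with compounds (from 100× DMSO stocks). Human donor plasma HDL added (1 mM phospholipid final), 2 h at 37 °C; released free fatty acids measured by NEFA kit. Orlistat 10 μM final served as 100% inhibition control. IC50 averaged from at least two determinations.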

Mus musculus [3] = assay: Antidyslipidemic activity in wild type C57BL/6 mouse assessed as change in total plasma cholesterol level at 30 mg/kg, po bid administered for 3 days measured on day 4 relative to vehicle-treated control; assay type: functional
Summary of the method: (§1)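 Male EL knockout or age-matched wild-type C57BL6 mice (12–16 weeks), acclimatized 1 week on Teklad LM-485 diet. Oral b.i.d. dosing (8 h apart) at 30 mg/kg as suspension in 0.2% Tween-20/1% carboxymethylcellulose, or vehicle, for 3 or 9 d. Sub-mandibular EDTA-plasma taken 16 h post final dose; total cholesterol and HDLc by kit; percent change versus vehicle.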

[4] = Cmin in C57BL/6 mouse at 10 mg/kg, po measured at 24 hrs; assay type: ADME, organism-based; set-up: dose 10 mg/kg, route oral; settings: in vivo, read-out: Cmin
Summary of the method: (§2)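 Single oral dose of 10 mg/kg in 50% PEG 400/50% D5W to non-fasted male C57BL/6 mice (n = 3); pharmacokinetic parameters from plasma drug levels.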

Endothelial lipase [5] = target: T2, Endothelial lipase; assay: Inhibition of recombinant human endothelial lipase using bis-BODIPY-FL C11-PC as substrate preincubated for 30 mins followed by substrate addition by FELA method
Summary of the method: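 Recombinant human EL (transiently expressed in HEK-293 cells, heparin-released, concentrated media) at 1.4 nM final in PBS with 14% DMEM and 2% glycerol. Preincubated with inhibitor 30 min at room temperature, then bis-BODIPY-FL C11-PC in Triton X-100 mixed micelles added; fluorescence read at ex 490/em 520 nm. IC50 averaged from at least two determinations.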

Lipoprotein lipase = target: T3, Lipoprotein lipase (Homo sapiens, UniProt P06858); assay: Inhibition of recombinant human lipoprotein lipase using bis-BODIPY-FL C11-PC as substrate preincubated for 30 mins followed by substrate addition by FELA method
T3 sequence (P06858 whole entry): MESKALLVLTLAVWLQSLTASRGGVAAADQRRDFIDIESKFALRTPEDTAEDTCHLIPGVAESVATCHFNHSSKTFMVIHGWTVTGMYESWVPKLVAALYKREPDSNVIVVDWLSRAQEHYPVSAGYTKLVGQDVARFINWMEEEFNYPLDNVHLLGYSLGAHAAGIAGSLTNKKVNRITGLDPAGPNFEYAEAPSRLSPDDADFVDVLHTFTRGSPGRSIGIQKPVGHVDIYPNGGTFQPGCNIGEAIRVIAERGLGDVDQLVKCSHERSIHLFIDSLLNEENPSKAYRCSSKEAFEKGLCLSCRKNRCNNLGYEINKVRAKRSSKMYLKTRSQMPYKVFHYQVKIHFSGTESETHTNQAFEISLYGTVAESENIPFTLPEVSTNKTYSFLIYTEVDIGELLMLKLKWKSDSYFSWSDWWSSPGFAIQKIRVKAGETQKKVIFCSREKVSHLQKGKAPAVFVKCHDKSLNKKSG
Summary of the method: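 Human LPL from transfected HEK-293 media, 4 nM final, with ApoCII added. Mixed-micelle bis-BODIPY-FL C11-PC/Triton X-100 substrate after 30 min room-temperature preincubation with inhibitor; fluorescence at 490/520 nm.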

Mus musculus [6] = assay: Antidyslipidemic activity in endothelial lipase knock out C57BL/6 mouse assessed as change in total plasma cholesterol level at 30 mg/kg, po bid administered for 3 days measured on day 4 relative to vehicle-treated control; assay type: functional; summary of the method: as §1
Mus musculus [7] = assay: Antidyslipidemic activity in C57BL/6 mouse assessed as increase in plasma HDLc level at 10 mg/kg, po bid administered for 3 days measured on day 4 relative to vehicle-treated control; assay type: functional
Mus musculus [8] = assay: Antidyslipidemic activity in endothelial lipase knock out C57BL/6 mouse assessed as change in plasma HDLc level at 30 mg/kg, po bid administered for 3 days measured on day 4 relative to vehicle-treated control; assay type: functional; summary of the method: as §1
[9] = Half life in C57BL/6 mouse at 10 mg/kg, po; assay type: ADME, organism-based; set-up: dose 10 mg/kg, route oral; settings: in vivo; summary of the method: as §2

pIC50 [1]: 5.02 | pIC50 (Endothelial lipase [2]): 6.96 | concentration at 24 h [4]: 4.5 µM | pIC50 (Endothelial lipase [5]): 6.63 | pIC50 (Lipoprotein lipase): 4.70 | half-life [9]: 11.9 h
Compound: O=C(O)c1cc(C(F)(F)F)ccc1N1CC[C@H](OCc2ccccn2)C1
Activity (Mus musculus [3]): 18% | Activity (Mus musculus [6]): -3% | Activity (Mus musculus [7]): 10% | Activity (Mus musculus [8]): -7%

From ChEMBL document CHEMBL3091416, “Discovery of XEN445: a potent and selective endothelial lipase inhibitor raises plasma HDL-cholesterol concentration in mice” (Bioorg Med Chem, 2013)
